Test results from ChEMBL document CHEMBL3856229, “Hybrid Antibiotic Overcomes Resistance in P. aeruginosa by Enhancing Outer Membrane Penetration and Reducing Efflux” (J Med Chem, 2016).
≈ marks a conversion by molar mass, not a printed value.

What was measured:
[1] = test system: Staphylococcus aureus; test: Antibacterial activity against Staphylococcus aureus ATCC 29213 after 24 hrs by microtitre broth dilution method; format: functional; settings: ATCC 29213, 24 h
[2] = test system: Staphylococcus aureus; test: Antibacterial activity against methicillin-resistant Staphylococcus aureus ATCC 33592 after 24 hrs by microtitre broth dilution method; format: functional; settings: ATCC 33592, 24 h
[3] = test system: Staphylococcus epidermidis; test: Antibacterial activity against methicillin-susceptible Staphylococcus epidermidis isolate CANWARD-2008 81388 after 24 hrs by microtitre broth dilution method; format: functional; settings: isolate CANWARD-2008 81388, 24 h
[4] = test system: Staphylococcus epidermidis; test: Antibacterial activity against methicillin-resistant Staphylococcus epidermidis isolate CAN-ICU 61589 after 24 hrs by microtitre broth dilution method; format: functional; settings: isolate CAN-ICU 61589, 24 h
[5] = test system: Enterococcus faecalis; test: Antibacterial activity against Enterococcus faecalis ATCC 29212 after 24 hrs by microtitre broth dilution method; format: functional; settings: ATCC 29212, 24 h
[6] = test system: Enterococcus faecium; test: Antibacterial activity against Enterococcus faecium ATCC 27270 after 24 hrs by microtitre broth dilution method; format: functional; settings: ATCC 27270, 24 h
[7] = test system: Streptococcus pneumoniae; test: Antibacterial activity against Streptococcus pneumoniae ATCC 49619 after 24 hrs by microtitre broth dilution method; format: functional; settings: ATCC 49619, 24 h
[8] = test system: Escherichia coli; test: Antibacterial activity against gentamicin-resistant Escherichia coli isolate CAN-ICU 61714 after 24 hrs by microtitre broth dilution method; format: functional; settings: isolate CAN-ICU 61714, 24 h
[9] = test system: Escherichia coli; test: Antibacterial activity against amikacin-resistant Escherichia coli isolate CAN-ICU 63074 after 24 hrs by microtitre broth dilution method; format: functional; settings: isolate CAN-ICU 63074, 24 h
[10] = test system: Escherichia coli; test: Antibacterial activity against gentamicin/tobramycin/ciprofloxacin-resistant Escherichia coli isolate CANWARD-2011 97615 harboring AAC3-2A after 24 hrs by microtitre broth dilution method; format: functional; settings: isolate CANWARD-2011 97615, 24 h
[11] = test system: Pseudomonas aeruginosa; test: Antibacterial activity against Pseudomonas aeruginosa ATCC 27853 after 24 hrs by microtitre broth dilution method; format: functional; settings: ATCC 27853, 24 h
[12] = test system: Pseudomonas aeruginosa; test: Antibacterial activity against gentamicin-resistant Pseudomonas aeruginosa isolate CAN-ICU 62308 after 24 hrs by microtitre broth dilution method; format: functional; settings: isolate CAN-ICU 62308, 24 h
[13] = test system: Pseudomonas aeruginosa; test: Antibacterial activity against gentamicin/tobramycin-resistant Pseudomonas aeruginosa isolate CANWARD-2011 96846 after 24 hrs by microtitre broth dilution method; format: functional; settings: isolate CANWARD-2011 96846, 24 h
[14] = test system: Stenotrophomonas maltophilia; test: Antibacterial activity against Stenotrophomonas maltophilia isolate CAN-ICU 62584 after 24 hrs by microtitre broth dilution method; format: functional; settings: isolate CAN-ICU 62584, 24 h
[15] = test system: Acinetobacter baumannii; test: Antibacterial activity against Acinetobacter baumannii isolate CAN-ICU 63169 after 24 hrs by microtitre broth dilution method; format: functional; settings: isolate CAN-ICU 63169, 24 h
[16] = test system: Klebsiella pneumoniae; test: Antibacterial activity against Klebsiella pneumoniae ATCC 13883 after 24 hrs by microtitre broth dilution method; format: functional; settings: ATCC 13883, 24 h
[17] = test system: Pseudomonas aeruginosa; test: Antibacterial activity against multidrug/extremely drug-resistant/colistin-susceptible Pseudomonas aeruginosa isolate 259-96918; format: functional
[18] = test system: Pseudomonas aeruginosa; test: Antibacterial activity against multidrug/extremely drug-resistant/colistin-susceptible Pseudomonas aeruginosa isolate 260-97103; format: functional
[19] = test system: Pseudomonas aeruginosa; test: Antibacterial activity against multidrug/extremely drug-resistant/colistin-susceptible Pseudomonas aeruginosa isolate 262-101856; format: functional
[20] = test system: Pseudomonas aeruginosa; test: Antibacterial activity against multidrug/extremely drug-resistant/colistin-susceptible Pseudomonas aeruginosa isolate 264-104354; format: functional
[21] = test system: Pseudomonas aeruginosa; test: Antibacterial activity against Pseudomonas aeruginosa PAO1; format: functional
[22] = test system: Escherichia coli; test: Antibacterial activity against Escherichia coli ATCC 25922 after 24 hrs by microtitre broth dilution method; format: functional; settings: ATCC 25922, 24 h
[23] = Inhibition of Pseudomonas aeruginosa DNA gyrase A assessed as inhibition of DNA supercoiling using PBR322 DNA as substrate after 30 mins by SYBR Gold staining based agarose gel electrophoresis
[24] = Inhibition of circular DNA translation in Escherichia coli S30 extract after 60 mins by luciferase reporter gene assay
In short: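 Translation was run in an E. coli S30 extract with a luciferase read-out. Luminescence is expressed as a percentage of the no-antibiotic control, taken as 100%.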

[25] = test system: Pseudomonas aeruginosa; test: Antibacterial activity against multidrug-resistant/tobramycin-susceptible Pseudomonas aeruginosa isolate 86052; format: functional
[26] = test system: Pseudomonas aeruginosa; test: Antibacterial activity against multidrug/extremely drug-resistant/colistin-susceptible Pseudomonas aeruginosa isolate 100036; format: functional
[27] = test system: Pseudomonas aeruginosa; test: Antibacterial activity against multidrug/extremely drug-resistant/colistin-susceptible Pseudomonas aeruginosa isolate 101885; format: functional
[28] = test system: Pseudomonas aeruginosa; test: Antibacterial activity against pandrug-resistant Pseudomonas aeruginosa isolate 91433; format: functional
[29] = test system: Pseudomonas aeruginosa; test: Antibacterial activity against pandrug-resistant Pseudomonas aeruginosa isolate 101243; format: functional
[30] = test system: Pseudomonas aeruginosa; test: Antibacterial activity against multidrug-resistant/tobramycin-susceptible Pseudomonas aeruginosa isolate 86053; format: functional
[31] = test system: Pseudomonas aeruginosa; test: Antibacterial activity against multidrug-resistant/tobramycin-susceptible Pseudomonas aeruginosa isolate 86067; format: functional
[32] = test system: Pseudomonas aeruginosa; test: Antibacterial activity against multidrug-resistant/tobramycin-susceptible Pseudomonas aeruginosa isolate 86079; format: functional
[33] = test system: Pseudomonas aeruginosa; test: Antibacterial activity against multidrug-resistant/tobramycin-susceptible Pseudomonas aeruginosa isolate 86141; format: functional
[34] = test system: Pseudomonas aeruginosa; test: Antibacterial activity against multidrug-resistant/tobramycin-susceptible Pseudomonas aeruginosa isolate 92014; format: functional
[35] = test system: Pseudomonas aeruginosa; test: Antibacterial activity against multidrug-resistant/tobramycin-susceptible Pseudomonas aeruginosa isolate 79199; format: functional
[36] = test system: Pseudomonas aeruginosa; test: Antibacterial activity against multidrug-resistant/tobramycin-susceptible Pseudomonas aeruginosa isolate 80621; format: functional
[37] = test system: Pseudomonas aeruginosa; test: Antibacterial activity against multidrug-resistant/tobramycin-susceptible Pseudomonas aeruginosa isolate 83182; format: functional
[38] = test system: Pseudomonas aeruginosa; test: Antibacterial activity against multidrug-resistant/tobramycin-susceptible Pseudomonas aeruginosa isolate 84745; format: functional
[39] = test system: Pseudomonas aeruginosa; test: Antibacterial activity against multidrug-resistant/tobramycin-susceptible Pseudomonas aeruginosa isolate 85322; format: functional
[40] = test system: Pseudomonas aeruginosa; test: Antibacterial activity against multidrug-resistant/tobramycin-susceptible Pseudomonas aeruginosa isolate 108590; format: functional

SMILES | MIC [1] [µg/mL] | MIC [2] [µg/mL] | MIC [3] [µg/mL] | MIC [4] [µg/mL] | MIC [5] [µg/mL] | MIC [6] [µg/mL] | MIC [7] [µg/mL] | MIC [8] [µg/mL] | MIC [9] [µg/mL] | MIC [10] [µg/mL] | MIC [11] [µg/mL] | MIC [12] [µg/mL] | MIC [13] [µg/mL] | MIC [14] [µg/mL] | MIC [15] [µg/mL] | MIC [16] [µg/mL] | MIC [17] [µg/mL] | MIC [18] [µg/mL] | MIC [19] [µg/mL] | MIC [20] [µg/mL] | other results
COc1c(N2C[C@@H]3CCCN(CCCCCCCCCCCCOC[C@H]4O[C@H](O[C@@H]5[C@@H](O)[C@H](O[C@H]6O[C@H](CN)[C@@H](O)C[C@H]6N)[C@@H](N)C[C@H]5N)[C@H](O)[C@@H](N)[C@@H]4O)[C@@H]3C2)c(F)cc2c(=O)c(C(=O)O)cn(C3CC3)c12.Cl.Cl.Cl.Cl.Cl | 16 | 16 | 8 | 8 | 32 | 16 | 64 | 64 | 64 | 128 | 64 | 32 | 64 | > 128 | > 128 | 16 | > 32 | 32 | > 32 | > 32 | MIC [21]: > 32 µg/mL; MIC [22]: 16 µg/mL; IC50 [23]: 2600 nM
COc1c(N2C[C@@H]3CCCN(CCCCCCCCCCCCO[C@H]4[C@@H](O[C@@H]5[C@@H](O)[C@H](O[C@H]6O[C@H](CN)[C@@H](O)C[C@H]6N)[C@@H](N)C[C@H]5N)O[C@H](CO)[C@@H](O)[C@@H]4N)[C@@H]3C2)c(F)cc2c(=O)c(C(=O)O)cn(C3CC3)c12.Cl.Cl.Cl.Cl.Cl | 4 | 8 | 2 | 8 | 32 | 16 | 32 | 64 | 32 | 128 | 16 | 128 | > 128 | > 128 | 128 | 4 | > 32 | > 32 | 32 | 32 | MIC [21]: > 32 µg/mL; MIC [22]: 4 µg/mL; IC50 [24]: 130 nM; IC50 [23]: 2100 nM
NCC[C@H](O)C(=O)N[C@@H]1C[C@H](N)[C@@H](O[C@H]2O[C@H](CN)[C@@H](O)[C@H](O)[C@H]2O)[C@H](O)[C@H]1O[C@H]1O[C@H](CO)[C@@H](O)[C@H](N)[C@H]1O [AMIKACIN] |  |  |  |  |  |  |  |  | 32 (≈ 54.6 µM) |  |  |  |  |  |  |  |  |  |  |  | 
Cc1nnc(SCC2=C(C(=O)O)N3C(=O)[C@@H](NC(=O)Cn4cnnn4)[C@H]3SC2)s1 [CEFAZOLIN] |  |  |  | > 32 |  |  |  |  |  |  |  |  |  |  |  |  |  |  |  |  | 
CO/N=C(\C(=O)N[C@@H]1C(=O)N2C(C(=O)[O-])=C(C[N+]3(C)CCCC3)CS[C@H]12)c1csc(N)n1 [CEFEPIME] |  |  |  |  |  |  |  |  |  |  |  |  |  |  |  |  | > 64 | 16 (≈ 33.3 µM) | 32 (≈ 66.6 µM) | 32 (≈ 66.6 µM) | MIC [25]: 16 µg/mL (≈ 33.3 µM); MIC [26]: 4 µg/mL (≈ 8.32 µM); MIC [27]: 8 µg/mL (≈ 16.6 µM); MIC [28]: 16 µg/mL (≈ 33.3 µM); MIC [29]: 64 µg/mL (≈ 133 µM); MIC [30]: 64 µg/mL (≈ 133 µM); MIC [31]: 64 µg/mL (≈ 133 µM); MIC [32]: 32 µg/mL (≈ 66.6 µM); MIC [33]: 16 µg/mL (≈ 33.3 µM); MIC [34]: 16 µg/mL (≈ 33.3 µM); MIC [35]: 32 µg/mL (≈ 66.6 µM); MIC [36]: 8 µg/mL (≈ 16.6 µM); MIC [37]: 16 µg/mL (≈ 33.3 µM); MIC [38]: 16 µg/mL (≈ 33.3 µM); MIC [39]: 16 µg/mL (≈ 33.3 µM)
CC(C)(O/N=C(\C(=O)N[C@@H]1C(=O)N2C(C(=O)[O-])=C(C[n+]3ccccc3)CS[C@H]12)c1csc(N)n1)C(=O)O [CEFTAZIDIME] |  |  |  |  |  |  |  |  |  |  |  |  |  |  |  |  |  |  |  |  | MIC [25]: > 32 µg/mL; MIC [30]: > 32 µg/mL; MIC [31]: > 32 µg/mL; MIC [32]: > 32 µg/mL; MIC [33]: > 32 µg/mL; MIC [34]: > 32 µg/mL; MIC [40]: 32 µg/mL (≈ 58.5 µM); MIC [35]: 32 µg/mL (≈ 58.5 µM); MIC [36]: > 32 µg/mL; MIC [37]: > 32 µg/mL; MIC [38]: > 32 µg/mL; MIC [39]: > 32 µg/mL
